# According to ChEMBL document CHEMBL1124879, “Inotropic "A" ring substituted sulmazole and isomazole analogues” (1990):
# Key:
# Cavia porcellus [1] = organism: Cavia porcellus; assay: In vitro concentration required to give a 50% increase in basal contractile force in an isolated paced guinea pig papillary muscle preparation; format: functional, Muscle tissue
# Outline: (§1)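 Isolated guinea pig papillary muscle, loaded at 500 mg, in Krebs-Henseleit with 2.5 mM Ca2+, gassed 95% O2-5% CO2, 34 °C. Paced with 1-ms rectangular pulses at 1.5 Hz, 20% above threshold voltage. Isometric tension recorded. Preparations not contracting uniformly after 60 min were rejected. pA50 is the -log concentration giving a 50% rise in basal force. Top concentrations tested were 0.2, 1 or 5 mM.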
# Canis familiaris [2] = organism: Canis familiaris; assay: The effective dose was measured to produce the 10%increase in heart rate.; format: functional, Canis lupus familiaris
# Outline: (§2)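 Anesthetized open-chest beagle dogs, 8.5-13 kg, thiopentone induction, α-chloralose/pentobarbitone maintenance, single iv bolus at 0.1 mL/kg. Heart rate taken by tachograph. Doses (mg/kg iv) giving a 50% rise in dP/dt, a 30% fall in diastolic pressure and a 10% rise in heart rate were calculated from mean dose-response data.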
# Canis familiaris [3] = organism: Canis familiaris; assay: The effective dose to produce the 30%decrease in diastolic blood pressure.; format: functional, Canis lupus familiaris, Artery; outline: as §2
# Canis familiaris [4] = assay: Maximum percentage change in dP/dt, diastolic blood pressure and heart rate produced by the compound at a dose of 3.0 mg/kg; format: functional, Canis lupus familiaris, Artery
# Outline: (§3)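 Beagle dogs of either sex, 8.5-13 kg, anesthetized and open-chest. Induction with thiopentone sodium 30 mg/kg iv, then maintenance with α-chloralose 15 mg/kg plus pentobarbitone 6 mg/kg via a femoral vein cannula. Single iv bolus at 0.1 mL/kg, with vehicle bolus in every animal. Body temperature held at 37-38 °C. Maximal % change recorded for dP/dt, diastolic blood pressure and heart rate.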
# Canis familiaris [5] = assay: Maximum percentage increase in heart rate produced by the compound at a dose of 3 mg/kg; format: functional, Canis lupus familiaris; outline: as §3
# Canis familiaris [6] = organism: Canis familiaris; assay: The effective dose to produce a maximum increase in dP/dt diastolic blood pressure and heart rate; format: functional, Canis lupus familiaris, Artery; outline: as §2
# Canis familiaris [7] = assay: Maximum percentage decrease in diastolic blood pressure produced by the compound at a dose of 3.0 mg/kg; format: functional, Canis lupus familiaris, Artery; outline: as §3
# Cavia porcellus [8] = organism: Cavia porcellus; assay: In vitro concentration required to give a 50% increase in basal contractile force in an isolated paced guinea pig papillary muscle preparation at 1mM; i = 'inactive'; format: functional; details: Muscle tissue; outline: as §1
# Cavia porcellus [9] = organism: Cavia porcellus; assay: In vitro concentration required to give a 50% increase in basal contractile force in an isolated paced guinea pig papillary muscle preparation at 0.2mM; i = 'inactive'; format: functional; details: Muscle tissue; outline: as §1
# Canis familiaris [10] = assay: Maximum percentage increase in heart rate produced by the compound at a dose 0.3 mg/kg; format: functional, Canis lupus familiaris; outline: as §3
# Canis familiaris [11] = assay: Maximum percentage change in dP/dt, diastolic blood pressure and heart rate produced by the compound at a dose 0.3 mg/kg; format: functional, Canis lupus familiaris, Artery; outline: as §3
# Canis familiaris [12] = assay: Maximum percentage decrease in diastolic blood pressure produced by the compound at a dose 1 mg/kg; format: functional, Canis lupus familiaris, Artery; outline: as §3
# Canis familiaris [13] = assay: Maximum percentage change in dP/dt, diastolic blood pressure and heart rate produced by the compound at a dose of a mg/kg; format: functional, Canis lupus familiaris, Artery; outline: as §3
# Canis familiaris [14] = assay: Maximum percentage decrease in diastolic blood pressure produced by the compound at a dose 3 mg/kg; format: functional, Canis lupus familiaris, Artery; outline: as §3
# Cavia porcellus [15] = organism: Cavia porcellus; assay: In vitro concentration required to give a 50% increase in basal contractile force in an isolated paced guinea pig papillary muscle preparation at 5mM; i = 'inactive'; format: functional; details: Muscle tissue; outline: as §1
# Canis familiaris [16] = organism: Canis familiaris; assay: The effective dose was measured to produce the 10%increase in heart rate; format: functional, Canis lupus familiaris; outline: as §2
# Canis familiaris [17] = organism: Canis familiaris; assay: The effective dose to produce the 30%decrease in diastolic blood pressure; format: functional, Canis lupus familiaris, Artery; outline: as §2
# Canis familiaris [18] = assay: Maximum percentage change in dP/dt, diastolic blood pressure and heart rate produced by the compound at a dose 3.0 mg/kg; format: functional, Canis lupus familiaris, Artery; outline: as §3
structure (smiles),measurement,setting,value
COc1c[nH]c2nc(-c3ccc([S+](C)[O-])cc3OC)nc-2c1 (stereo not given),pA50,Cavia porcellus [1],3.63
COc1cc([S+](C)[O-])ccc1-c1nc2cc(N)c[nH]c-2n1 (stereo not given),ED10 HR,Canis familiaris [2],1.41 mg/kg
same,ED30 DBP,Canis familiaris [3],> 3 mg/kg
same,Max increase,Canis familiaris [4],87%
same,Max increase,Canis familiaris [5],15%
same,ED50,Canis familiaris [6],0.5 mg/kg
same,Max decrease,Canis familiaris [7],25%
same,pA50,Cavia porcellus [1],4.01
COc1cc(SC)ccc1-c1nc2c(N)cncc2[nH]1,pA50,Cavia porcellus [8],Weak inotropic effects
COc1cc([S+](C)[O-])ccc1-c1nc2cc(Cl)c[nH]c-2n1 (stereo not given),pA50,Cavia porcellus [1],3.61
COc1ccc(-c2nc3c(C)nccc3[nH]2)c(OC)c1,pA50,Cavia porcellus [9],Weak inotropic effects
COc1cc([S+](C)[O-])ccc1-c1nc2cnccc2[nH]1 (stereo not given) [ISOMAZOLE],ED10 HR,Canis familiaris [2],0.056 mg/kg
same,ED30 DBP,Canis familiaris [3],0.16 mg/kg
same,Max increase,Canis familiaris [10],15%
same,Max increase,Canis familiaris [11],88%
same,ED50,Canis familiaris [6],0.05 mg/kg
same,Max decrease,Canis familiaris [12],43%
same,pA50,Cavia porcellus [1],4.64
COc1cc([S+](C)[O-])ccc1-c1nc2c(OC)nccc2[nH]1 (stereo not given),ED10 HR,Canis familiaris [2],0.28 mg/kg
same,ED30 DBP,Canis familiaris [3],0.2 mg/kg
same,Max increase,Canis familiaris [13],125%
same,Max increase,Canis familiaris [10],10%
same,ED50,Canis familiaris [6],0.13 mg/kg
same,Max decrease,Canis familiaris [14],70%
same,pA50,Cavia porcellus [1],3.91
COc1ccc(-c2nc3ccc[nH]c-3n2)c(OC)c1,pA50,Cavia porcellus [1],5.08
COc1cc([S+](C)[O-])ccc1-c1nc2c(N)cncc2[nH]1 (stereo not given),pA50,Cavia porcellus [1],3.72
COc1cc2[nH]c(-c3ccc([S+](C)[O-])cc3OC)nc2cn1 (stereo not given),pA50,Cavia porcellus [1],3.76
COc1ccc(-c2nc3cc[nH]cc-3n2)c(OC)c1,pA50,Cavia porcellus [1],4.01
COc1cc([S+](C)[O-])ccc1-c1nc2cc(O)c[nH]c-2n1 (stereo not given),pA50,Cavia porcellus [1],3.75
COc1ccc(-c2nc3cc(N)c[nH]c-3n2)c(OC)c1,pA50,Cavia porcellus [1],4.8
CNc1[nH]ccc2nc(-c3ccc(OC)cc3OC)nc1-2,pA50,Cavia porcellus [8],Weak inotropic effects
COc1ccc2[nH]c(-c3ccc([S+](C)[O-])cc3OC)nc2n1 (stereo not given),pA50,Cavia porcellus [1],3
COc1cc([S+](C)[O-])ccc1-c1nc2cc(C)c[nH]c-2n1 (stereo not given),pA50,Cavia porcellus [1],3.73
COc1ccc(-c2nc3cc(C(C)=O)c[nH]c-3n2)c(OC)c1,pA50,Cavia porcellus [8],Weak inotropic effects
COc1ccc(-c2nc3c(N)cncc3[nH]2)c(OC)c1,pA50,Cavia porcellus [15],Weak inotropic effects
COc1cc([S+](C)[O-])ccc1-c1nc2[nH]ccc(OC)c-2n1 (stereo not given),pA50,Cavia porcellus [1],4.1
COc1cc([S+](C)[O-])ccc1-c1nc2cccnc2[nH]1 (stereo not given) [SULMAZOLE],ED10 HR,Canis familiaris [16],0.5 mg/kg
same,ED30 DBP,Canis familiaris [17],1 mg/kg
same,Max increase,Canis familiaris [5],20%
same,Max increase,Canis familiaris [18],73%
same,ED50,Canis familiaris [6],0.8 mg/kg
same,Max decrease,Canis familiaris [7],36%
same,pA50,Cavia porcellus [1],4.7
COc1cc([S+](C)[O-])ccc1-c1nc2c(OC)cncc2[nH]1 (stereo not given),pA50,Cavia porcellus [1],3
